Compound activity as filed in PubChem BioAssay.
An excerpt weighted towards active compounds, which were near 2.1% of everything screened.
Ba/F3 V617F tox: loss of viability in JAK2V617F-driven Ba/F3 cells. Ba/F3 EpoR-JAK2V617F viability, ATP luminescence. inhibition, % at 5.6 µM. 1.1% of 220,000 active;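 active = inhibition above the campaign mean plus 3 SD over all tested compounds, cut at about 24% in these data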;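 also: cytokine-independent growth of Ba/F3 cells driven by EpoR plus mutant JAK2; 0% = DMSO-treated cells and 100% = JAK inhibitor I control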
MT stabilize HCS: microtubule stabilizers in HeLa cells; HeLa tubulin immunostaining HCS, 24 h; share of cells brighter than vehicle mean+2SD; % tubulin-high responders, % at 10 µM; 0.83% of 200,000 active; AID 2205;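 active = plate Z-score above 3 for both tubulin-high and condensed-nucleus cell shares, with cell loss under 80%, at 10 µM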;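 also: anti alpha tubulin signal scored within the nucleus-defined area of each cell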
bCat nuc transl: alters nuclear translocation of beta-catenin in HeLa cells; nuclear translocation activity, % at 5 µM; immunofluorescence imaging; 0.3% of 190,000 active;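 active = nuclear translocation activity above 50% at 5 µM, with a well cell count of 50 or more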;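 also: per-cell ratio of nuclear to cytoplasmic median beta-catenin stain intensity; plate controls were DMSO negative control for no effect and GSK-3 inhibitor IX positive control for full effect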
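System: HeLa cells, endogenous beta-catenin; compound dosing: 5 µM primary single dose, 0.1% DMSO, 0.02–20 µM confirmation series; incubation: 24 h compound exposure at 37°C, 5% CO2; signal: beta-catenin immunofluorescence imaging with DAPI; evaluation: % activation, nuclear-to-cytoplasmic median beta-catenin signal ratio per cell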
IEC-6 tox-1: counter-screen for KLF5 inhibitors: cytotoxicity in IEC-6 cells; IEC-6 cytotoxicity, luminescence viability; 0.78% of 290,000 active; inhibition, % at 5 µM; AID 1825; in the data active = inhibition above about 22%;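 also: 0% = plate median of test compound wells and 100% = cytotoxic reference compound wells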
KLF5 inhibitor: suppresses KLF5 promoter-driven expression; DLD-1 KLF5 promoter-luciferase reporter, luminescence; inhibition, % at 5 µM; 0.23% of 290,000 active; AID 1700;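 active = inhibition above a per-plate limit of that plate's mean compound inhibition plus 3 SD, cut at about 60% in these data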;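 also: 0% = DMSO wells and 100% = LY294002 at 200 µM; higher means less KLF5 promoter-driven luciferase light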
BaF3 parental: counter-screen for JAK2V617F inhibitors: parental Ba/F3 viability inhibitors | CellTiter-Glo ATP luminescence | inhibition, % at 5.6 µM | 1.1% of 220,000 active | AID 1486;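 active = inhibition above a per-campaign cutoff, the mean inhibition of all tested compounds plus 3 SD, cut at about 27% in these data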;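 also: 0% = DMSO wells and 100% = JAK Inhibitor I control wells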
KLF5 inh confirm: confirmation of KLF5 inhibitors | shares compounds with KLF5 inhibitor | DLD-1 KLF5 promoter firefly luciferase reporter, luminescence | inhibition, % at 4 µM | 79% of 610 active | AID 1834;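 active = inhibition above a set limit taken from the earlier primary screen, cut at about 63% in these data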;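 also: 0% = DMSO wells and 100% = LY294002 at 200 µM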
IEC-6 tox-2: counter-screen for KLF5 inhibitors: cytotoxicity in rat IEC-6 cells; shares compounds with KLF5 inhibitor; IEC-6 rat intestinal cells, viability luminescence; inhibition, % at 4 µM; 56% of 610 active; in the data active = inhibition above about 23%;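 also: cells exposed to compounds for 48 hours before viability read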
* hit, by the source's call; · = no result shown.

SMILES	Ba/F3 V617F tox	MT stabilize HCS	bCat nuc transl	IEC-6 tox-1	KLF5 inhibitor	BaF3 parental	KLF5 inh confirm	IEC-6 tox-2
Cc1ccc(C(=O)Nc2nc3ccccc3[nH]2)cc1	·	·	·	15	86*	·	66*	21
CC1CC(C)CN(C(=O)c2cc3cc(Br)cc(Br)c3o2)C1 (configuration not stated)	1	3	12	-12	-51	4	·	·
CC(=O)Nc1nc2cc3c(cc2s1)OCCO3	·	·	·	3	-36	·	·	·
CCn1ccc(=N)cc1	3	2	-1	0	13	5	·	·
Cc1cc(C)c2nc(NC(=O)[C@@H](NC(=O)c3cccc(S(=O)(=O)N4CCOCC4)c3)C(C)C)sc2c1	3	4	·	-7	74*	10	100*	45*
CCN(CC)c1ccc(NC(=O)c2ccc3c(c2)OCO3)cc1	·	·	·	10	-124	·	·	·
O=C(CN1C(=O)c2ccccc2S1(=O)=O)c1ccc2c(c1)OCCCO2	-4	·	1	-5	101*	-4	108*	2
C/C(=N\Nc1ccc2nncn2n1)c1ccc(Br)s1	2	·	0	7	12	3	·	·
Cc1ccc(S(=O)(=O)Nc2ccc(-c3nc4cc(NS(=O)(=O)c5ccc(C)cc5)ccc4o3)cc2)cc1	-2	3	·	-1	-21	2	·	·
C#Cc1ccc([C@@H]2C=C(C(=O)N3CCN(Cc4ccccc4)CC3)O[C@H](OCCCCO)C2)cc1	94*	3	-2	18	66*	88*	73*	3
Cc1c(C)c2ccc(OCC(=O)Nc3ccccn3)c(C)c2oc1=O	·	·	·	10	91*	·	40	12
O=C(NCc1csc(-c2cccs2)n1)C1CCC1	-3	·	-4	-4	-56	0	·	·
CCOC(=O)C1CCCN(C(=O)Cn2nc(C)n3nc(-c4ccccc4)cc3c2=O)C1 (configuration not stated)	·	·	·	6	8	·	·	·
CN(C)c1ccc(/C=N/Nc2cccc(C(=O)O)c2)cc1	·	·	·	0	75*	·	109*	11
CC(C)(C)c1ccc(-c2noc(CCC(=O)Nc3cccnc3)n2)cc1	·	·	·	-2	78*	·	87*	12
O=C(CN1C(=O)c2ccccc2S1(=O)=O)c1ccc(F)cc1	0	·	-1	-2	-15	1	·	·
Oc1c(CN2CCN(c3ccccc3)CC2)cc(Br)c2cccnc12	20	·	0	13	52	12	57	15
O=C(NCc1ccco1)C(=O)c1c[nH]c2ccccc12	3	4	-1	-2	-27	5	·	·
O=Cc1ccc(O)c2ncccc12	8	·	1	100*	82*	53*	60	29*
CC1=NN(c2nc3ccccc3[nH]2)C(=O)C1Cc1ccccc1 (configuration not stated)	97*	·	0	-16	63*	81*	81*	12
Cc1cc(C(=O)COC(=O)c2ccccc2O)c(C)n1Cc1cccs1	-3	1	1	-3	81*	2	78*	-10
O=C(CSc1nnnn1C1CCCC1)Nc1ccc(F)cc1	1	3	1	6	-10	10	·	·
O=C(CCCc1ccccc1)c1ccc2c(c1)OCCO2	5	3	-1	3	70*	5	88*	-5
CCN(CC)S(=O)(=O)c1cc(OC)ccc1N=Nc1ccc(O)c2ncccc12	·	·	·	7	87*	·	87*	4
CCc1ccccc1NC(=S)N(Cc1cccc(C)c1)c1cccnc1	3	4	-1	1	-22	2	·	·
SMILES	Ba/F3 V617F tox	MT stabilize HCS	bCat nuc transl	IEC-6 tox-1	KLF5 inhibitor	BaF3 parental	KLF5 inh confirm	IEC-6 tox-2
CCc1nn2c(=O)cc(CSc3nc4sc5c(c4c(=O)n3C)CCCC5)nc2s1	-3	3	·	-6	-14	2	·	·
Cc1ccccc1OCC(=O)Nc1cccc(C(=O)O)c1	-1	1	-3	-2	95*	3	96*	4
N#CC(=C1N=c2ccccc2=N1)c1c(O)[nH]c2ccccc12	-2	3	-2	-2	-5	1	·	·
COc1ccc(OC)c(Nc2cc(C)nc3nc(C)nn23)c1	-2	16*	8	4	92*	7	81*	0
Cc1ccc(-n2nnc(-c3nccs3)n2)cc1	1	2	-3	5	63*	2	64*	14
Cc1ccc2nc(NC(=O)CCCc3nc4ccccc4s3)sc2c1	2	2	·	-1	88*	21	98*	6
O=C(NCc1ccccn1)Nc1cccc(Cl)c1Cl	·	·	·	-1	-80	·	·	·
COc1ccc(NS(=O)(=O)c2ccc3c(c2)CCC(=O)N3)c(OC)c1	-4	2	-3	-5	-4	0	·	·
CCN1/C(=C/c2ccc3ccccc3[n+]2CCCS(=O)(=O)[O-])C=Cc2cc(C)ccc21	·	·	·	6	-9	·	·	·
C=CS(=O)(=O)c1ccc(Oc2ccc(S(=O)(=O)C=C)cc2)cc1	84*	2	1	76*	77*	68*	47	38*
CN=c1scc(-c2ccccc2F)n1/N=C/c1ccc[nH]1	5	3	0	-5	94*	9	106*	2
COc1ccc(CCNC(=O)C2CCCN(S(=O)(=O)c3ccc(F)cc3)C2)cc1 (configuration not stated)	·	·	·	-3	-28	·	·	·
O=C(CSc1nnc(-c2ccco2)c(-c2ccco2)n1)Nc1ccccc1	-3	3	4	-14	-6	-1	·	·
CCc1cccc(NC(=O)c2cc(S(=O)(=O)N(C)C)ccc2N2CCCC2)c1	1	3	-5	-1	-24	7	·	·
N/C(=N\OC(=O)c1ccc(Cl)cc1Cl)c1ccccn1	14	2	-2	14	95*	22	46	3
COc1cc(/C=N/O)ccc1OCc1ccc(Cl)cc1	-3	3	2	-1	-254	4	·	·
C[C@@H]1C=CC(=O)O[C@@H]1c1ccc(C(F)(F)F)cc1	·	·	·	6	62*	·	38	14
COc1cc(/C=N/n2cnnc2)ccc1OCCSc1ccc(C)cc1	-2	1	0	-4	-58	7	·	·
O=C(CSc1nnc2ccc(-c3ccncc3)nn12)c1cccs1	3	4	-1	0	63*	5	-15	-6
Cc1cc[n+](CC(=O)Nc2cccc(C)c2)cc1	·	·	·	2	-21	·	·	·
CC(=O)n1cc(Nc2ccccc2C(=O)O)c2ccccc21	-2	2	-4	3	-5	1	·	·
O=[N+]([O-])c1ccc(N=Nc2c(Cl)cc(O)cc2Cl)cc1	81*	·	1	13	33	95*	58	22*
Cc1ccc2nc(NC(=O)[C@H](C)N3C(=O)C4CC=CCC4C3=O)sc2c1 (some centres not stated)	-4	2	-1	4	74*	1	56	3
Cc1ccc(C(=O)O/N=C(\N)c2ccccn2)c(Cl)c1	·	·	·	3	96*	·	75*	8
COc1ccc(CCC(N)=O)cc1OC	2	1	-5	2	70*	9	-5	-10
